From ChEMBL document CHEMBL4819095, “Development of ciclesonide analogues that block SARS-CoV-2 RNA replication” (Bioorg Med Chem Lett, 2021)
Calls of active or inactive are those of the source. No cut-off for these calls is given here.

Tests used:
[1] = system: Vero C1008; test: Cytotoxicity against African green monkey Vero E6 cells expressing TMPRSS2 assessed as reduction in cell viability at 40 uM incubated for 18 hrs by LDH assay; assay type: cell-based; conditions: chlorocebus sabaeus, vero c1008, 18 h
In short: (§1)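 Vero E6/TMPRSS2 cells exposed for 18 h to compounds at concentrations up to 40 µM. Cytotoxicity read as lactate dehydrogenase (LDH) release. Each independent experiment run in triplicate.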

[2] = system: Vero C1008; test: Cytotoxicity against African green monkey Vero E6 cells expressing TMPRSS2 assessed as reduction in cell viability upto 40 uM incubated for 18 hrs by LDH assay; assay type: cell-based; conditions: chlorocebus sabaeus, vero c1008, 18 h; in short: as §1
[3] = system: SARS-CoV-2; test: Antiviral activity against SARS-CoV-2 JPN/TY/WK-251 infected in African green monkey Vero E6 cells expressing TMPRSS2 assessed as reduction in viral RNA replication by measuring replication copies assessed per well at 10 uM incubated for 18 hrs by qRT-PCR analysis; assay type: functional, Severe acute respiratory syndrome coronavirus 2
[4] = system: SARS-CoV-2; test: Antiviral activity against SARS-CoV-2 JPN/TY/WK-251 infected in African Green monkey Vero E6 cells expressing TMPRSS2 assessed as reduction in viral plaques incubated for 18 hrs by plaque reduction assay; assay type: functional, organism-based; conditions: Severe acute respiratory syndrome coronavirus 2, dose 0.625-80 µM
[5] = system: Vero C1008; test: Cytotoxicity against African green monkey Vero E6 cells expressing TMPRSS2 assessed as reduction in cell viability at 20 uM incubated for 18 hrs by LDH assay; assay type: cell-based; conditions: chlorocebus sabaeus, vero c1008, 18 h; in short: as §1
[6] = Severe acute respiratory syndrome coronavirus 2

SMILES	Activity [1]	Activity [2]	Activity [3]	Activity [4]	Activity [3, 6]	Activity [5]
C[C@]12C=CC(=O)C=C1CC[C@@H]1[C@@H]2[C@@H](O)C[C@@]2(C)[C@H]1C[C@H]1O[C@@H](C3CCCCC3)O[C@]12C(=O)CI	Toxic	–	–	–	–	–
C[C@]12C=CC(=O)C=C1CC[C@@H]1[C@@H]2[C@@H](O)C[C@@]2(C)[C@H]1C[C@H]1O[C@@H](C3CCCCC3)O[C@]12C(=O)CN=[N+]=[N-]	–	Non-Toxic	2.1 10^5No_unit	Dose-Dependent Effect	–	–
C[C@]12C=CC(=O)C=C1CC[C@@H]1[C@@H]2[C@@H](O)C[C@@]2(C)[C@H]1C[C@H]1O[C@@H](C3CCCCC3)O[C@]12C(=O)CBr	Toxic	–	–	–	Active	–
CC(C)C(=O)OCC(=O)[C@@]12O[C@H](C3CCCCC3)O[C@@H]1C[C@H]1[C@@H]3CCC4=CC(=O)C=C[C@]4(C)[C@H]3[C@@H](O)C[C@@]12C [CICLESONIDE]	–	Non-Toxic	5.2 10^5No_unit	Dose-Dependent Effect	–	–
C[C@]12C=CC(=O)C=C1CC[C@@H]1[C@@H]2[C@@H](O)C[C@@]2(C)[C@H]1C[C@H]1O[C@@H](C3CCCCC3)O[C@]12C(=O)COS(C)(=O)=O	–	–	–	–	Active	Toxic
CC(C)C(=O)NCC(=O)[C@@]12O[C@H](C3CCCCC3)O[C@@H]1C[C@H]1[C@@H]3CCC4=CC(=O)C=C[C@]4(C)[C@H]3[C@@H](O)C[C@@]12C	–	Non-Toxic	–	–	–	–
CN(C)CC(=O)[C@@]12O[C@H](C3CCCCC3)O[C@@H]1C[C@H]1[C@@H]3CCC4=CC(=O)C=C[C@]4(C)[C@H]3[C@@H](O)C[C@@]12C	Toxic	–	–	–	–	–
C[C@]12C=CC(=O)C=C1CC[C@@H]1[C@@H]2[C@@H](O)C[C@@]2(C)[C@H]1C[C@H]1O[C@@H](C3CCCCC3)O[C@]12C(=O)CO [DESISOBUTYRYLCICLESONIDE]	–	–	–	Dose-Dependent Effect	Active	Toxic
C[C@]12C=CC(=O)C=C1CC[C@@H]1[C@@H]2[C@@H](O)C[C@@]2(C)[C@H]1C[C@H]1O[C@@H](C3CCCCC3)O[C@]12C(=O)CCl	–	Non-Toxic	4.6 10^5No_unit	Dose-Dependent Effect	–	–
C[C@]12C=CC(=O)C=C1CC[C@@H]1[C@@H]2[C@@H](O)C[C@@]2(C)[C@H]1C[C@H]1O[C@@H](C3CCCCC3)O[C@]12C(=O)CN	–	–	–	–	–	Toxic
